Measurements taken from ChEMBL document CHEMBL1122864, “1,2-Dihydro-2-oxo-6-(2,2-dimethylpropyl)-3-pyridinecarboxylic acid, analogues, and derivatives. A new class of oral hypoglycemic agents” (1985).
Calls of active or inactive are those of the source. The calls are words filed in the database; no cut-off is given here.

Assays:
Rattus norvegicus [1] = species: Rattus norvegicus; assay: Hypoglycemic activity in the 18-h fasted normal rat with respect to 1-butyl-3-(p-tolylsulphonyl)urea; type: functional
Outline: (§1)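 In 18-h fasted rats (oral dosing, s.c. glucose load), activity was first confirmed, then compounds were retested at half-dose intervals alongside the positive control. Potency relative to tolbutamide came from a parallel line assay.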

Rattus norvegicus [2] = species: Rattus norvegicus; assay: Hypoglycemic activity in blood glucose at 2 hr (positive control) in the 18-h fasted normal rat; type: functional
Outline: (§2)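 Sprague-Dawley-derived rats (120–130 g), fasted 18 h, in groups of four. Each got 0.5 mL by stomach tube of test compound (100 mg/kg), tolbutamide (25 mg/kg) or vehicle (carboxymethylcellulose/Polysorbate 80/NaCl/benzyl alcohol in water). Then 1.0 mL 12.5% glucose in 0.9% saline was given s.c. Barbiturate anesthesia at 110 min; vena cava blood drawn 9 min later.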

Rattus norvegicus [3] = assay: Hypoglycemic activity in blood glucose at 2 hr (treated) in the 18-h fasted normal rat at a dose of 100 mg/kg; type: functional; outline: as §2
Rattus norvegicus [4] = assay: Hypoglycemic activity in the 18-h fasted normal rat with respect to 1-butyl-3-(p-tolylsulphonyl)urea; inactive at 100 mg/kg at the second stage of testing; type: functional, organism-based; design: dose 100 mg/kg; outline: as §1
Rattus norvegicus [5] = species: Rattus norvegicus; assay: Hypoglycemic activity in blood glucose at 2 hr (positive control) in the fasted-refed rat; type: functional
Outline: (§3)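 Fasted-refed model: rats fasted 18 h, then given 2 mL liquid diet by stomach tube, otherwise handled as in the fasted-rat test. Blood glucose % change read at 2 h.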

Rattus norvegicus [6] = species: Rattus norvegicus; assay: Hypoglycemic activity in blood glucose at 2 hr (treated) in the fasted-refed rat; type: functional; outline: as §3

Compound | Relative potency (Rattus norvegicus [1]) | Change (Rattus norvegicus [2]) [%] | Change (Rattus norvegicus [3]) [%] | Relative potency (Rattus norvegicus [4]) | Change (Rattus norvegicus [5]) [%] | Change (Rattus norvegicus [6]) [%]
CCC(C)(C)c1ccc(C(=O)O)c(O)n1 | 0.9 | -32 | -67 |  |  | 
Cc1ccc(C(=O)O)c(O)n1 |  | -34 | 1 | inactive |  | 
CCCCCc1ccc(C(=O)O)c(O)n1 |  | -25 | -2 | inactive |  | 
CC(C)(C)Cc1ccc(CO)c(O)n1 | 5.3 | -26 | -40 |  |  | 
CCCCCCC(C)(C)Cc1ccc(C(=O)O)c(O)n1 |  | -37 | 8 | inactive |  | 
Cn1c(CC(C)(C)C)ccc(C(=O)O)c1=O |  | -34 | -3 | inactive |  | 
CC(C)Cc1ccc(C(=O)O)c(=O)n1C | 0.6 | -22 | -36 |  |  | 
CC(C)Cc1ccc(C(=O)O)c(O)n1 | 1 | -34 | -61 |  | -48 | -54
CC(C)(C)Cc1ccc(C=O)c(O)n1 | 5.9 | -47 | -47 |  |  | 
CC(C)(C)Cc1ccnc(O)c1C(=O)O |  | -34 | -9 | inactive |  | 
CC(C)c1ccc(C(=O)O)c(O)n1 |  | -26 | -23 | inactive |  | 
CC(C)(C)Cc1ccc(C(=O)O)cn1 |  | -31 | -4 | inactive |  | 
CC(C)(C)Cc1ccc(CC(=O)O)c(O)n1 | 0.25 | -25 | -25 |  |  | 
CC(C)(C)CC1=NC(=O)CC=C1 |  | -36 | -1 | inactive |  | 
CCCCCCC(C)(C)c1ccc(C(=O)O)c(O)n1 |  | -37 | 5 | inactive |  | 
CC(C)CCc1ccc(C(=O)O)c(O)n1 |  | -28 | -4 | inactive |  | 
CCC(C)(C)Cc1ccc(C(=O)O)c(O)n1 | 3.8 | -38 | -54 |  |  | 
CCOC(=O)c1ccc(CC(C)(C)C)nc1O | 7.4 | -42 | -54 |  |  | 
CC(C)(C)Cc1ccc(C(=O)[O-])c(O)n1.[Na+] | 7.9 | -26 | -56 |  |  | 
CC(C)(C)Cc1ccc(C(N)=O)c(O)n1 |  | -25 | 30 | inactive |  | 
O=C(O)c1ccc(CC2CCC2)nc1O |  | -37 | -14 | inactive |  | 
CC(C)(C)Cc1ccc(C(=O)O)c(O)n1 | 13 | -39 | -59 |  | -40 | -60
CC(C)(C)Cc1ccc(-c2nn[nH]n2)c(O)n1 | 1.6 | -34 | -37 |  |  | 
O=C(O)c1ccc[nH]c1=O | 0.25 | -33 | -26 |  | -55 | -4
CC(C)(C)c1ccc(C(=O)O)c(O)n1 | 1 | -39 | -69 |  | -40 | -58
